Laboratory results from ChEMBL document CHEMBL1125875, “Renin inhibitory peptides. Incorporation of polar, hydrophilic end groups into an active renin inhibitory peptide template and their evaluation in a human renin infused rat model and in conscious sodium-depleted monkeys” (J Med Chem, 1991).
Numbered stars: 1 amine (or outer) side, 2 acyl side, 3 side chain; on linkers, the order of the positions; unused ones are H or OH. Square brackets hold non-standard residues; d marks the D form. Peptide text beside a SMILES is read from it. * marks the point of attachment. ξ: configuration not given here. LeuΨ(ξCHOHCH2)Val = CC(C)C[C@H](N[*:1])C(O)C[C@H](C(=O)[*:2])C(C)C; X1 = CC(C)[C@H](C[C@H](O)[C@H](CC1CCCCC1)N[*:1])C(=O)[*:2]; Suberoyl(NMe-taurine) = CN(CCS(=O)(=O)O)C(=O)CCCCCCC(=O)*; X3 = CC(C)C[C@H](N[*:1])[C@@H](O)C[C@H](C(=O)[*:2])C(C)C; NH(2-picolyl-N-oxide) = [O-][n+]1ccccc1CN*; γGlu = O=C(O)[C@H](CCC(=O)[*:2])N[*:1]; NMeH = CN[C@@H](Cc1c[nH]cn1)C(=O)O; NHCH2(2-pyridyl) = c1ccc(CN*)nc1; X4 = O=C(CCCO[P+]([O-])(O)O)*; X5 = O=C(CCCOP(=O)(O)O)*; X2 = O=C(COP(=O)(O)O)*

Each compound was assayed against T1, Renin (Homo sapiens, UniProt P00797) (assay: Inhibition of human plasma renin.).
T1 sequence (P00797 whole entry): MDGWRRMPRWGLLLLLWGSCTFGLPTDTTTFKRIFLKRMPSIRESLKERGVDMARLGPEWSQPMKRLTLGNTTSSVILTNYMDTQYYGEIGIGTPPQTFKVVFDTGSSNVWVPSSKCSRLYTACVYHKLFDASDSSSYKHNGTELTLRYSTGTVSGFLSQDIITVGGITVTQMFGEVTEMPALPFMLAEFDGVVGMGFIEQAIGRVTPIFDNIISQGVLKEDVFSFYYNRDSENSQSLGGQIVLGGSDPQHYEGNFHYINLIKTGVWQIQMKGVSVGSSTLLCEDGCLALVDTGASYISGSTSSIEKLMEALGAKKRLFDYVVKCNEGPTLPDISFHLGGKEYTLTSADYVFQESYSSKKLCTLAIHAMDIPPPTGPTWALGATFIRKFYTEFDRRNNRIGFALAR
Assay type: cell-free
Method in brief: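 IC50 taken as the inhibitor concentration at which 50% of renin enzymatic activity remains.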

| SMILES | IC50 [pM] |
| --- | --- |
| CC[C@H](C)[C@H](NC(=O)[C@@H](C[C@H](O)[C@H](CC(C)C)NC(=O)[C@H](Cc1c[nH]cn1)N(C)C(=O)[C@H](Cc1ccccc1)NC(=O)CCCCCCC(=O)N(C)CCS(=O)(=O)O)C(C)C)C(=O)NCc1cccc[n+]1[O-] | 1200 |
| CC[C@H](C)[C@H](NC(=O)[C@@H](CC(O)[C@H](CC(C)C)NC(=O)[C@H](Cc1cnc[nH]1)N(C)C(=O)[C@H](Cc1ccccc1)NC(=O)[C@@H]1CCCN1C(=O)CCCO[P+]([O-])(O)O)C(C)C)C(=O)NCc1cccc[n+]1[O-] (some centres undefined) (X4-PF[NMeH][LeuΨ(ξCHOHCH2)Val]I-{NH(2-picolyl-N-oxide)}) | 1900 |
| CC[C@H](C)[C@H](NC(=O)[C@@H](C[C@H](O)[C@H](CC(C)C)NC(=O)[C@H](Cc1c[nH]cn1)N(C)C(=O)[C@H](Cc1ccccc1)NC(=O)[C@@H]1CCCN1C(=O)COP(=O)(O)O)C(C)C)C(=O)NCc1ccccn1 (X2-PF[NMeH][X3]I-{NHCH2(2-pyridyl)}) | 1600 |
| CC[C@H](C)[C@H](NC(=O)[C@@H](CC(O)[C@H](CC(C)C)NC(=O)[C@H](Cc1c[nH]cn1)N(C)C(=O)[C@H](Cc1ccccc1)NC(=O)[C@@H]1CCCN1C(=O)COP(=O)(O)O)C(C)C)C(=O)NCc1cccc[n+]1[O-] (some centres undefined) (X2-PF[NMeH][LeuΨ(ξCHOHCH2)Val]I-{NH(2-picolyl-N-oxide)}) | 2500 |
| CC[C@H](C)[C@H](NC(=O)[C@@H](C[C@H](O)[C@H](CC(C)C)NC(=O)[C@H](Cc1c[nH]cn1)N(C)C(=O)[C@H](Cc1ccccc1)NC(=O)CCCCCCC(=O)N(C)CCS(=O)(=O)O)C(C)C)C(=O)NCc1ccccn1 | 660 |
| CC[C@H](C)[C@H](NC(=O)[C@@H](C[C@H](O)[C@H](CC(C)C)NC(=O)[C@H](Cc1c[nH]cn1)N(C)C(=O)[C@H](Cc1ccccc1)NC(=O)[C@@H]1CCCN1C(=O)CCCOP(=O)(O)O)C(C)C)C(=O)NCc1ccccn1 (X5-PF[NMeH][X3]I-{NHCH2(2-pyridyl)}) | 450 |
| CC(C)CCNC(=O)[C@@H](C[C@H](O)[C@H](CC1CCCCC1)NC(=O)[C@H](Cc1c[nH]cn1)N(C)C(=O)[C@H](Cc1ccccc1)NC(=O)CC(C)(C)N)C(C)C | 410 |
| CC[C@H](C)[C@H](NC(=O)[C@@H](C[C@H](O)[C@H](CC1CCCCC1)NC(=O)[C@H](Cc1c[nH]cn1)N(C)C(=O)[C@H](Cc1ccccc1)NC(=O)CC(C)(C)N)C(C)C)C(=O)NCc1cccc[n+]1[O-] | 430 |
| CC[C@H](C)[C@H](NC(=O)[C@@H](CC(O)[C@H](CC(C)C)NC(=O)[C@H](Cc1c[nH]cn1)N(C)C(=O)[C@H](Cc1ccccc1)NC(=O)[C@@H]1CCCN1C(=O)CCCCCCC(=O)N(C)CCS(=O)(=O)O)C(C)C)C(=O)NCc1ccccn1 (some centres undefined) ({Suberoyl(NMe-taurine)}-PF[NMeH][LeuΨ(ξCHOHCH2)Val]I-{NHCH2(2-pyridyl)}) | 1800 |

Compounds with a lower IC50, results first:

| IC50 [pM] | SMILES |
| --- | --- |
| 310 | CC[C@H](C)[C@H](NC(=O)[C@@H](CC(O)[C@H](CC(C)C)NC(=O)[C@H](Cc1c[nH]cn1)N(C)C(=O)[C@H](Cc1ccccc1)NC(=O)[C@@H]1CCCN1C(=O)CCCCCCC(=O)N(C)CCS(=O)(=O)O)C(C)C)C(=O)NCc1cccc[n+]1[O-] (some centres undefined) ({Suberoyl(NMe-taurine)}-PF[NMeH][LeuΨ(ξCHOHCH2)Val]I-{NH(2-picolyl-N-oxide)}) |
| 290 | CC[C@H](C)[C@H](NC(=O)[C@@H](C[C@H](O)[C@H](CC1CCCCC1)NC(=O)[C@H](Cc1c[nH]cn1)N(C)C(=O)[C@H](Cc1ccccc1)NC(=O)CC(C)(C)N)C(C)C)C(=O)NCc1ccccn1 |
| 320 | CC[C@H](C)[C@H](NC(=O)[C@@H](C[C@H](O)[C@H](CC1CCCCC1)NC(=O)[C@H](Cc1c[nH]cn1)N(C)C(=O)[C@H](Cc1ccccc1)NC(=O)[C@@H]1CCCN1C(=O)CC[C@H](N)C(=O)O)C(C)C)C(=O)NCc1cccc[n+]1[O-] (γGlu-PF[NMeH][X1]I-{NH(2-picolyl-N-oxide)}) |
| 280 | CC(C)CCNC(=O)[C@@H](C[C@H](O)[C@H](CC1CCCCC1)NC(=O)[C@H](Cc1c[nH]cn1)N(C)C(=O)[C@H](Cc1ccccc1)NC(=O)[C@@H]1CCCN1C(=O)CC[C@H](N)C(=O)O)C(C)C |
| 290 | CC[C@H](C)[C@H](NC(=O)[C@@H](C[C@H](O)[C@H](CC1CCCCC1)NC(=O)[C@H](Cc1c[nH]cn1)N(C)C(=O)[C@H](Cc1ccccc1)NC(=O)[C@@H]1CCCN1C(=O)CC[C@H](N)C(=O)O)C(C)C)C(=O)NCc1ccccn1 (γGlu-PF[NMeH][X1]I-{NHCH2(2-pyridyl)}) |
